Data on six compounds can be found in ChEMBL document CHEMBL1649311, “A clinical isolate of Candida albicans with mutations in ERG11 (encoding sterol 14alpha-demethylase) and ERG5 (encoding C22 desaturase) is cross resistant to azoles and amphotericin B” (2010).

In experiment [1] the test system is Candida albicans. Put plainly: Antifungal activity against Candida albicans isolate 6 after 48 hrs by Etest. The conditions noted are these: isolate 6, 48 h.
The test system of experiment [2] is Candida albicans. The experiment in a line: Antifungal activity against Candida albicans isolate 14 after 48 hrs by Etest. The conditions noted are these: isolate 14, 48 h.
In experiment [3] the test system is Candida albicans. Put plainly: Antifungal activity against Candida albicans isolate 108 harboring erg11 and erg5 double mutant after 48 hrs by Etest. The experiment is classed as functional. The conditions noted are these: isolate 108, 48 h.
The test system of experiment [4] is Candida albicans. The experiment in a line: Ratio of MIC for Candida albicans isolate 108 harboring erg11 and erg5 double mutant to MIC for Candida albicans isolate 6 expressing wild type erg11 and erg 5 enzyme. The experiment is classed as functional.
For experiment [5], the system named is Candida albicans. Put plainly: Ratio of MIC for Candida albicans isolate 108 harboring erg11 and erg5 double mutant to MIC for Candida albicans isolate14 expressing wild type erg11 and erg 5 enzyme. The experiment is classed as functional.
Experiment [6] deals with Candida albicans. The experiment in a line: Ratio of MIC for Candida albicans isolate 108 harboring erg11 and erg5 double mutant to MIC for Candida albicans isolate 177 expressing wild type erg11 and erg 5 enzyme. Format: functional.
The subject of experiment [7] is Candida albicans. Put plainly: microbe, parasite or virus in culture. The conditions noted are these: isolate 177, 48 h.
In experiment [8] the test system is Candida albicans. Put plainly: Effect on sterol composition in Candida albicans isolate 14 expressing wild type erg11 and erg5 assessed as ergosterol level after 2 hrs by gas chromatography. On the set-up: concentration or dose not given beside the values. Format: functional.
The subject of experiment [9] is Candida albicans. The experiment in a line: Effect on sterol composition in Candida albicans isolate 108 harboring erg11 and erg5 double mutant assessed as ergosta 5,7-dienol level after 2 hrs by gas chromatography. The experiment is classed as functional. On the set-up: concentration or dose not given beside the values.
For experiment [10], the system named is Candida albicans. Put plainly: Effect on sterol composition in Candida albicans isolate 14 expressing wild type erg11 and erg5 assessed as 14 -Methylergosta-8,24(28)-dien-3beta,6alpha-diol level after 2 hrs by gas chromatography. Format: functional. On the set-up: concentration or dose not given beside the values.
Experiment [11] relates to Candida albicans. The experiment in a line: Effect on sterol composition in Candida albicans isolate 108 harboring erg11 and erg5 double mutant assessed as 14 -Methylergosta-8,24(28)-dien-3beta,6alpha-diol level after 2 hrs by gas chromatography. Format: functional.
Experiment [12] concerns Candida albicans. Put plainly: Effect on sterol composition in Candida albicans isolate 14 expressing wild type erg11 and erg5 assessed as lanosterol level after 2 hrs by gas chromatography. Format: functional.
Experiment [13] concerns Candida albicans. The experiment in a line: Effect on sterol composition in Candida albicans isolate 108 harboring erg11 and erg5 double mutant assessed as lanosterol level after 2 hrs by gas chromatography. The experiment is classed as functional. On the set-up: concentration or dose not given beside the values.
Experiment [14] has as its system Candida albicans. Put plainly: Effect on sterol composition in Candida albicans isolate 14 expressing wild type erg11 and erg5 assessed as obtusifoliol level after 2 hrs by gas chromatography. The experiment is classed as functional. Details: concentration or dose not given beside the values.
In experiment [15] the test system is Candida albicans. Put plainly: Effect on sterol composition in Candida albicans isolate 108 harboring erg11 and erg5 double mutant assessed as obtusifoliol level after 2 hrs by gas chromatography. The experiment is classed as functional. Details: concentration or dose not given beside the values.
Experiment [16] has as its system Candida albicans. Put plainly: Effect on sterol composition in Candida albicans isolate 108 harboring erg11 and erg5 double mutant eburicol level after 2 hrs by gas chromatography. Format: functional. Details: concentration or dose not given beside the values.
Experiment [17] concerns Candida albicans. Put plainly: Antifungal activity against Candida albicans isolate 6 after 48 hrs by broth microdilution method. The experiment is classed as functional. To be noted: isolate 6, 48 h. Summed up: (§1)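 CLSI M27-A2 broth dilution in RPMI 1640 buffered with 0.165 M MOPS (pH 7), 37°C, for azoles (fluconazole, voriconazole, itraconazole, ketoconazole, clotrimazole). For amphotericin B, the MIC is the lowest concentration with complete growth inhibition.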
A general note: Dilution methods test growth across graded concentrations, often in twofold steps.

Experiment [18] has as its system Candida albicans. The experiment in a line: Antifungal activity against Candida albicans isolate 14 after 48 hrs by broth microdilution method. Format: functional. To be noted: isolate 14, 48 h. The method, boiled down: as §1
Experiment [19] concerns Candida albicans. The experiment in a line: Antifungal activity against Candida albicans isolate 177 after 48 hrs by broth microdilution method. The experiment is classed as functional. To be noted: isolate 177, 48 h. The method, boiled down: as §1
Experiment [20] has as its system Candida albicans. The experiment in a line: Antifungal activity against Candida albicans isolate 108 harboring erg11 and erg5 double mutant after 48 hrs by broth microdilution method. Format: functional. To be noted: isolate 108, 48 h. The method, boiled down: as §1
The test system of experiment [21] is Candida albicans. The experiment in a line: Effect on sterol composition in Candida albicans isolate 108 harboring erg11 and erg5 double mutant assessed as zymosterol level after 2 hrs by gas chromatography. The experiment is classed as functional.
Experiment [22] concerns Candida albicans. The experiment in a line: Effect on sterol composition in Candida albicans isolate 108 harboring erg11 and erg5 double mutant assessed as 14alpha-Methylfecosterol level after 2 hrs by gas chromatography. The experiment is classed as functional.
For experiment [23], the system named is Candida albicans. Put plainly: Effect on sterol composition in Candida albicans isolate 108 harboring erg11 and erg5 double mutant assessed as 4,14alpha-Dimethylcholesta-8,24-dienol level after 2 hrs by gas chromatography. Format: functional.
For experiment [24], the system named is Candida albicans. The experiment in a line: Effect on sterol composition in Candida albicans isolate 14 expressing wild type erg11 and erg5 assessed as eburicol level after 2 hrs by gas chromatography. Format: functional.
Experiment [25] concerns Candida albicans. The experiment in a line: Antifungal activity against Candida albicans isolate 6 after 48 hrs by broth microdilution method in presence of 10 uM of efflux pump inhibitor FK506. The experiment is classed as functional. Summed up: (§2)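 Doubling dilutions of azole with a fixed 10 μM FK506 in microtiter wells in MOPS-buffered RPMI 1640 (pH 7). Read visually after 48 h at 37°C. The MIC is the lowest azole concentration giving at least 80% growth inhibition versus control wells.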

In experiment [26] the test system is Candida albicans. Put plainly: Antifungal activity against Candida albicans isolate 14 after 48 hrs by broth microdilution method in presence of 10 uM of efflux pump inhibitor FK506. The experiment is classed as functional. The conditions noted are these: isolate 14, 48 h. Summed up: as §2
Experiment [27] concerns Candida albicans. The experiment in a line: Antifungal activity against Candida albicans isolate 177 after 48 hrs by broth microdilution method in presence of 10 uM of efflux pump inhibitor FK506. The conditions noted are these: isolate 177, 48 h. The experiment is classed as functional. Summed up: as §2
The subject of experiment [28] is Candida albicans. Put plainly: Antifungal activity against Candida albicans isolate 108 harboring erg11 and erg5 double mutant after 48 hrs by broth microdilution method in presence of 10 uM of efflux pump inhibitor FK506. The experiment is classed as functional. To be noted: isolate 108, 48 h. Summed up:
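C. albicans clinical isolate grown in RPMI 1640 buffered with 0.165 M MOPS (pH 7). Azole MICs by CLSI M27-A2 broth microdilution, with doubling drug dilutions plus a fixed 10 μM FK506. Plates incubated 48 h at 37°C and read visually. MIC taken as the lowest azole concentration giving at least 80% growth inhibition versus control wells.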

Experiment [29] deals with Candida albicans. The experiment in a line: Effect on sterol composition in Candida albicans isolate 108 harboring erg11 and erg5 double mutant assessed as 4,4-Dimethylcholesta-8,14,24-trienol level after 2 hrs by gas chromatography. The experiment is classed as functional.

≈ marks a conversion by molar mass, not a printed value.

Take `C[C@@H]1[C@H](O)[C@@H](C)/C=C/C=C/C=C/C=C/C=C/C=C/C=C/[C@H](O[C@@H]2O[C@H](C)[C@@H](O)[C@H](N)[C@@H]2O)C[C@@H]2O[C@](O)(C[C@@H](O)C[C@@H](O)[C@H](O)CC[C@@H](O)C[C@@H](O)CC(=O)O[C@H]1C)C[C@H](O)[C@H]2C(=O)O` [AMPHOTERICIN B]: the MIC came out at 0.25 µg/mL (≈ 0.271 µM) in the experiment on Candida albicans [1], 0.25 µg/mL (≈ 0.271 µM) against Candida albicans [2], 4 µg/mL (≈ 4.33 µM) against Candida albicans [3] and 0.25 µg/mL (≈ 0.271 µM) in the experiment on Candida albicans [7]. The Ratio in the experiment with Candida albicans [4], with Candida albicans [5] and in the experiment on Candida albicans [6] was 8 throughout.

On to `Clc1ccccc1C(c1ccccc1)(c1ccccc1)n1ccnc1` [CLOTRIMAZOLE], for which the Activity with Candida albicans [8] was 30%; in the experiment on Candida albicans [9], 42.6%; in the experiment with Candida albicans [10] it was 35%; in the experiment with Candida albicans [11] it was 32.8%; with Candida albicans [12] it was 35%; in the experiment on Candida albicans [13], 16.4%. Moreover, the Activity with Candida albicans [14] turned out to be 35%; with Candida albicans [15], 16.4%; with Candida albicans [16], 8.2%. The MIC against Candida albicans [17] was 1 µg/mL (≈ 2.9 µM); against Candida albicans [18], 0.0625 µg/mL (≈ 0.181 µM); against Candida albicans [19] it was 1 µg/mL (≈ 2.9 µM); against Candida albicans [20], 2 µg/mL (≈ 5.8 µM).

With `OC(Cn1cncn1)(Cn1cncn1)c1ccc(F)cc1F` [FLUCONAZOLE], the Activity stood at 1.4% with Candida albicans [21]; 45.5% in the experiment with Candida albicans [8]; 9.4% with Candida albicans [22]; 5.5% in the experiment with Candida albicans [23]; 57.1% with Candida albicans [9]; 25.4% in the experiment on Candida albicans [10]. Besides, the Activity in the experiment on Candida albicans [12] was determined as 25%; in the experiment on Candida albicans [13], 25.7%; in the experiment with Candida albicans [14], 25%; with Candida albicans [15], 25.7%; in the experiment on Candida albicans [24], 4.1%; in the experiment with Candida albicans [16] it was 0.9%. Besides, the Activity with Candida albicans [25] came out at 1 µg/mL. For the same compound, the MIC against Candida albicans [17] stood at 256 µg/mL (≈ 836 µM); in the experiment with Candida albicans [18], 1 µg/mL (≈ 3.27 µM); with Candida albicans [19], 256 µg/mL (≈ 836 µM); against Candida albicans [20] it was 64 µg/mL (≈ 209 µM); in the experiment with Candida albicans [26], 1 µg/mL; in the experiment on Candida albicans [27] it was 0.5 µg/mL. Also, in the experiment on Candida albicans [28], the MIC came out at 16 µg/mL.

With `CCC(C)n1ncn(-c2ccc(N3CCN(c4ccc(OCC5COC(Cn6cncn6)(c6ccc(Cl)cc6Cl)O5)cc4)CC3)cc2)c1=O` (stereo unspecified) [ITRACONAZOLE], the Activity with Candida albicans [8] is recorded as 33%; with Candida albicans [9], 25%; with Candida albicans [10], 38%; with Candida albicans [11], 50%; in the experiment with Candida albicans [12], 29%; with Candida albicans [13], 16.7%. Besides, the Activity was 29% in the experiment with Candida albicans [14], 16.7% with Candida albicans [15] and 8.3% in the experiment on Candida albicans [16]. For the same compound, the MIC in the experiment with Candida albicans [17] turned out to be 16 µg/mL (≈ 22.7 µM); with Candida albicans [18], 0.0625 µg/mL (≈ 0.0886 µM); with Candida albicans [19], 16 µg/mL (≈ 22.7 µM); with Candida albicans [20], 2 µg/mL (≈ 2.83 µM).

As for `CC(=O)N1CCN(c2ccc(OCC3COC(Cn4ccnc4)(c4ccc(Cl)cc4Cl)O3)cc2)CC1` (stereo unspecified) [KETOCONAZOLE], the Activity in the experiment with Candida albicans [8] is 36.4%; in the experiment with Candida albicans [9] it was 24.4%; in the experiment with Candida albicans [10], 37.2%; in the experiment on Candida albicans [11] it was 45.1%; in the experiment on Candida albicans [12], 26.4%; in the experiment with Candida albicans [13] it was 20.3%. Moreover, the values for the Activity with Candida albicans [14], in the experiment with Candida albicans [15] and with Candida albicans [16] were 26.4%, 20.3% and 10.2%, respectively. The MIC in the experiment on Candida albicans [17] is 16 µg/mL (≈ 30.1 µM); in the experiment on Candida albicans [18] it was 0.0625 µg/mL (≈ 0.118 µM); with Candida albicans [19] it was 16 µg/mL (≈ 30.1 µM); against Candida albicans [20], 1 µg/mL (≈ 1.88 µM).

In the case of `C[C@@H](c1ncncc1F)[C@](O)(Cn1cncn1)c1ccc(F)cc1F` [VORICONAZOLE], the Activity with Candida albicans [29] came to 3.4%; in the experiment on Candida albicans [8], 47.3%; with Candida albicans [22], 12.7%; in the experiment with Candida albicans [23], 7.2%; in the experiment on Candida albicans [9], 27.4%; in the experiment with Candida albicans [10] it was 28.6%. Moreover, the Activity in the experiment with Candida albicans [11] amounted to 10.4%; with Candida albicans [12], 24.1%; with Candida albicans [13], 29.5%; in the experiment with Candida albicans [14], 24.1%; in the experiment on Candida albicans [15] it was 29.5%; with Candida albicans [16], 9.4%. Besides, the MIC with Candida albicans [17] is 16 µg/mL (≈ 45.8 µM); against Candida albicans [18] it was 0.0625 µg/mL (≈ 0.179 µM); with Candida albicans [19], 16 µg/mL (≈ 45.8 µM); against Candida albicans [20] it was 8 µg/mL (≈ 22.9 µM); in the experiment with Candida albicans [25] (Candida albicans, isolate 6, 48 h), under 0.0625 µg/mL; with Candida albicans [26], under 0.0625 µg/mL. Also, the MIC in the experiment on Candida albicans [27] was under 0.0625 µg/mL; with Candida albicans [28], 4 µg/mL.
